Data as given in ChEMBL document CHEMBL1122917, “Vinblastin-23-oyl amino acid derivatives: chemistry, physicochemical data, toxicity, and antitumor activities against P388 and L1210 leukemias” (J Med Chem, 1985).

Columns and labels:
Assay type in all cases: functional
Mus musculus [1] = experiment: Percent increase in life span at dose 20 mg/kg/day in 10 mice implanted with P388 leukemia cell line
How it was run: (§1)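 Female DBA2 mice inoculated iv on day 0 with 10^4 P388 cells; single iv treatment on day 1 with drug as sulfate salt in physiological saline. Survival followed; %ILS from all deaths and survivors as (T/C × 100) − 100, maximal MST 30 days; survivors counted on days 30 and 60. Most experiments confirmed three times.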

Mus musculus [2] = experiment: Number of survivors on 30th day at dose 20 mg/kg/day in 10 mice implanted with P388 leukemia cell line; 0/10
Mus musculus [3] = experiment: Number of survivors on 60th day at dose 40 mg/kg/day in 10 mice implanted with P388 leukemia cell line; 0/10
Mus musculus [4] = experiment: Number of survivors on 30th day at dose 40 mg/kg/day in 10 mice implanted with P388 leukemia cell line; 0/10
Mus musculus [5] = experiment: Number of survivors on 30th day at dose 50 mg/kg/day in 10 mice implanted with P388 leukemia cell line; 0/10
Mus musculus [6] = experiment: Number of survivors on 60th day at dose 20 mg/kg/day in 10 mice implanted with P388 leukemia cell line; 0/10
Mus musculus [7] = experiment: Number of survivors on 60th day at dose 10 mg/kg/day in 10 mice implanted with P388 leukemia cell line; 0/10
Mus musculus [8] = experiment: Number of survivors on 30th day at dose 10 mg/kg/day in 10 mice implanted with P388 leukemia cell line; 0/10
Mus musculus [9] = experiment: Number of survivors on 60th day at dose 50 mg/kg/day in 10 mice implanted with P388 leukemia cell line; 0/10
Mus musculus [10] = experiment: Percent increase in life span at dose 50 mg/kg/day in 10 mice implanted with P388 leukemia cell line; how it was run: as §1
Mus musculus [11] = experiment: Percent increase in life span at dose 40 mg/kg/day in 10 mice implanted with P388 leukemia cell line; how it was run: as §1
Mus musculus [12] = experiment: Percent increase in life span at dose 6 mg/kg/day in 10 mice implanted with P388 leukemia cell line; how it was run: as §1
Mus musculus [13] = experiment: Number of survivors on 60th day at dose 5 mg/kg/day in 10 mice implanted with P388 leukemia cell line
Mus musculus [14] = experiment: Number of survivors on 30th day at dose 9 mg/kg/day in 10 mice implanted with P388 leukemia cell line
Mus musculus [15] = experiment: Number of survivors on 30th day at dose 5 mg/kg/day in 10 mice implanted with P388 leukemia cell line
Mus musculus [16] = experiment: Percent increase in life span at dose 3 mg/kg/day in 10 mice implanted with P388 leukemia cell line; how it was run: as §1
Mus musculus [17] = experiment: Percent increase in life span at dose 9 mg/kg/day in 10 mice implanted with P388 leukemia cell line; how it was run: as §1
Mus musculus [18] = experiment: Percent increase in life span at dose 8 mg/kg/day in 10 mice implanted with P388 leukemia cell line; how it was run: as §1
Mus musculus [19] = experiment: Number of survivors of DBA2 mice on 60th day after inoculation with L1210 leukemia cell line intravenously at a dose of 6 mg/kg/day; 0/10; conditions: route intravenous
Mus musculus [20] = experiment: Number of survivors of DBA2 mice on 30th day after inoculation with L1210 leukemia cell line intravenously at a dose of 6 mg/kg/day; 0/10; conditions: route intravenous
Mus musculus [21] = experiment: Number of survivors on 30th day at dose 6 mg/kg/day in 10 mice implanted with P388 leukemia cell line
Mus musculus [22] = experiment: Number of survivors of DBA2 mice on 60th day after inoculation with L1210 leukemia cell line intravenously at a dose of 7 mg/kg/day; 0/10; conditions: route intravenous
Mus musculus [23] = experiment: Number of survivors on 60th day at dose 8 mg/kg/day in 10 mice implanted with P388 leukemia cell line; how it was run: as §1
Mus musculus [24] = experiment: Number of survivors on 30th day at dose 7 mg/kg/day in 10 mice implanted with P388 leukemia cell line
Mus musculus [25] = experiment: Number of survivors on 60th day at dose 7 mg/kg/day in 10 mice implanted with P388 leukemia cell line; how it was run: as §1
Mus musculus [26] = experiment: Number of survivors on 60th day at dose 9 mg/kg/day in 10 mice implanted with P388 leukemia cell line
Mus musculus [27] = experiment: Percent increase in life span of DBA2 mice after inoculation with L1210 leukemia intravenously at a dose of 7 mg/kg per day; conditions: route intravenous
How it was run: (§2)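 Female DBA2 mice inoculated iv on day 0 with 10^4 L1210 cells; drugs given iv as sulfate salts in physiological saline, mostly once on day 1. %ILS from all deaths and survivors as (T/C × 100) − 100; survivors scored on days 30 and 60.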

Mus musculus [28] = experiment: Percent increase in life span at dose 5 mg/kg/day in 10 mice implanted with P388 leukemia cell line; how it was run: as §1
Mus musculus [29] = experiment: Number of survivors on 30th day at dose 3 mg/kg/day in 10 mice implanted with P388 leukemia cell line; 0/10
Mus musculus [30] = experiment: Number of survivors of DBA2 mice on 30th day after inoculation with L1210 leukemia cell line intravenously at a dose of 7 mg/kg/day; 0/10; conditions: route intravenous
Mus musculus [31] = experiment: Number of survivors on 60th day at dose 6 mg/kg/day in 10 mice implanted with P388 leukemia cell line
Mus musculus [32] = experiment: Percent increase in life span at dose 7 mg/kg/day in 10 mice implanted with P388 leukemia cell line; how it was run: as §1
Mus musculus [33] = experiment: Number of survivors on 30th day at dose 8 mg/kg/day in 10 mice implanted with P388 leukemia cell line
Mus musculus [34] = experiment: Number of survivors on 60th day at dose 3 mg/kg/day in 10 mice implanted with P388 leukemia cell line
Mus musculus [35] = experiment: Percent increase in life span of DBA2 mice after inoculation with L1210 leukemia intravenously at a dose of 6 mg/kg per day; conditions: route intravenous; how it was run: as §2

Structure (SMILES): CCOC(=O)[C@H](CCC(=O)O)NC(=O)[C@@]1(O)[C@H](O)[C@]2(CC)C=CCN3CC[C@@]4(c5cc([C@@]6(C(=O)OC)C[C@H]7C[N@](CCc8c6[nH]c6ccccc86)C[C@](O)(CC)C7)c(OC)cc5N(C)[C@@]14C)[C@@H]32
- ILS at 20 mg/kg/day (Mus musculus [1]): 10%
- Survivors (Mus musculus [2]): 0
- Survivors (Mus musculus [3]): 0
- Survivors (Mus musculus [4]): 0
- Survivors (Mus musculus [5]): 0
- Survivors (Mus musculus [6]): 0
- Survivors (Mus musculus [7]): 0
- Survivors (Mus musculus [8]): 0
- Survivors (Mus musculus [9]): 0
- ILS at 50 mg/kg/day (Mus musculus [10]): 2.8%
- ILS at 40 mg/kg/day (Mus musculus [11]): 34.5%

Structure (SMILES): CC[C@H](C)[C@H](NC(=O)[C@@]1(O)[C@H](O)[C@]2(CC)C=CCN3CC[C@@]4(c5cc([C@@]6(C(=O)OC)C[C@H]7C[N@](CCc8c6[nH]c6ccccc86)C[C@](O)(CC)C7)c(OC)cc5N(C)[C@@]14C)[C@@H]32)C(=O)OC
- ILS at 6 mg/kg/day (Mus musculus [12]): 118%
- Survivors (Mus musculus [13]): 1
- Survivors (Mus musculus [14]): 4
- Survivors (Mus musculus [15]): 3
- ILS at 3 mg/kg/day (Mus musculus [16]): 41.3%
- ILS at 9 mg/kg/day (Mus musculus [17]): 48.3%
- ILS at 8 mg/kg/day (Mus musculus [18]): 149%
- Survivors (Mus musculus [19]): 0
- Survivors (Mus musculus [20]): 0
- Survivors (Mus musculus [21]): 3
- Survivors (Mus musculus [22]): 0
- Survivors (Mus musculus [23]): 3
- Survivors (Mus musculus [24]): 5
- Survivors (Mus musculus [25]): 2
- Survivors (Mus musculus [26]): 4
- ILS at 7 mg/kg/day (Mus musculus [27]): 64%
- ILS at 5 mg/kg/day (Mus musculus [28]): 66.5%
- Survivors (Mus musculus [29]): 0
- Survivors (Mus musculus [30]): 0
- Survivors (Mus musculus [31]): 0
- ILS at 7 mg/kg/day (Mus musculus [32]): 164%
- Survivors (Mus musculus [33]): 3
- Survivors (Mus musculus [34]): 0
- ILS at 6 mg/kg/day (Mus musculus [35]): 65.7%
